Source: paper PMC7651632 (RSC Medicinal Chemistry, 2020)
“Also recorded” adds a separate entry of the source.

Columns and labels:
[1] = tested on: L. mexicana amastigotes within macrophage host (RAW 267.4); assay: Infected cell assay: screening against infected macrophages; type: cell-based, Leishmania mexicana; settings: 24 h
RAW 267.4 macrophages = assay: Cytotoxicity screening against RAW267.4 macrophages; type: cell-based, Mus musculus
In short: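 Only compounds retained after the axenic amastigote dose-response screen were tested. Host RAW 267.4 macrophages were used. […] Selectivity index is macrophage ED50 divided by axenic amastigote ED50.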

[2] = tested on: L. mexicana axenic amastigotes; assay: Primary screen against axenic amastigotes, single concentration; type: cell-based, Leishmania mexicana; settings: 50 μM, in duplicate, inhibition of amastigote proliferation
In short: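 Run in a 96-well format against mammalian-stage L. mexicana axenic amastigotes. Each test compound was tested at a single 50 μM in duplicate, with inhibition of amastigote proliferation as the read-out. Amphotericin B served as positive control, and plate robustness was judged by Z′ factor.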

[3] = tested on: axenic L. mexicana amastigotes; assay: Secondary dose response screen against axenic amastigotes; type: cell-based, Leishmania mexicana; settings: 50 µM to 0.21 µM, 24 h + 24 h alamarBlue, 33 °C

SMILES	% inhibition Primary screen [2]	other results
CC1(C)CC[C@]2(C(=O)O)CC[C@]3(C)C(=CC[C@@H]4[C@@]5(C)CC[C@H](OC(=O)CCC(=O)O)[C@@](C)(COC(=O)CCC(=O)O)[C@@H]5CC[C@]43C)[C@@H]2C1 [IVL-1, hederagenin disuccinate]		InMAC ED50 - effective dose to kill 50% of amastigotes within macrophage host (RAW 267.4) [1]: not active; SI - selectivity index, RAW ED50/AMA ED50 (RAW 267.4 macrophages; RAW 267.4 macrophages versus axenic L. mexicana amastigotes): > 43.5; RAW ED50 - effective dose to kill 50% of host macrophage (RAW 267.4) (RAW 267.4 macrophages; toxicity study, 100 µM to 0.41 µM, 24 h): >100 µM
CC1(C)CC[C@]2(C(=O)O)CC[C@]3(C)C(=CCC4[C@@]5(C)CC[C@H](O[C@@H]6O[C@H](CO)[C@@H](O)[C@H](O)[C@H]6O[C@@H]6O[C@H](CO)[C@@H](O)[C@H](O)[C@H]6O)[C@@](C)(CO)C5CC[C@]43C)[C@@H]2C1 (some centres unmarked) [IVL-14, hederoside F]	fell below the threshold; also recorded: did not reach this cut-off	
CC1(C)CC[C@]2(CO)CC[C@]3(C)C(=CC[C@@H]4[C@@]5(C)CC[C@@H]6O[C@H]([C@H](O)[C@@H](O)[C@@H](O)CO)OC[C@@]6(C)[C@@H]5CC[C@]43C)[C@@H]2C1 [IVL-80, Anemoclemoside A2]		AMA ED50 - effective dose to kill 50% of axenic L. mexicana amastigotes [3]: >50 µM
CC1(C)CC[C@]2(C(=O)O)CC[C@]3(C)C(=CC[C@@H]4[C@@]5(C)CC[C@H](O)C(C)(C)[C@@H]5CC[C@]43C)[C@@H]2C1 [IVL-8, Oleanolic acid]	fell below the threshold; also recorded: deselected	
CC1(C)CC[C@]2(C(=O)O)CC[C@]3(C)C(=CC[C@@H]4[C@@]5(C)CC[C@H](O)[C@@](C)(CO)[C@@H]5CC[C@]43C)[C@@H]2C1 [IVL-7, hederagenin]	< 95%	
C[C@@H]1O[C@@H](O[C@H]2[C@H](O)[C@@H](O)[C@H](OC[C@H]3O[C@@H](OC(=O)[C@]45CCC(C)(C)C[C@H]4C4=CC[C@@H]6[C@@]7(C)CC[C@H](O[C@@H]8OC[C@H](O)[C@H](O)[C@H]8O)[C@@](C)(CO)[C@@H]7CC[C@@]6(C)[C@]4(C)CC5)[C@H](O)[C@@H](O)[C@@H]3O)O[C@@H]2CO)[C@H](O)[C@H](O)[C@H]1O [IVL-15, hederacoside D]	inactive	
